From publication PMC11406440 (Food and chemical toxicology : an international journal …, 2024)

What was measured:
liver = assay: Liver gene expression; type: in vivo, B6C3F1 mice
In short: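 Mice were dosed daily on both ears (25 μl/ear; acetone vehicle or 1.25, 2.5, 5% w/v) for 28 days. Half an ear pinna or the caudate liver lobe was homogenized in Buffer RLT, and total RNA was column-isolated with DNase treatment. TaqMan qPCR gave relative fold change (2−ΔΔCT) versus vehicle controls, normalized to β-actin. Liver used 4–5 mice/group, one-way ANOVA/Dunnett or Kruskal-Wallis/Dunn.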

[1] = 14-days of 3 mg/kg/day oral exposure; ref Chang et al., 2018; cited from earlier work
[2] = PFHxS exposure, 28 days (discussion, approximate)
[3] = all three concentrations of PFHxS, 28 days

O=S(=O)(O)C(F)(F)C(F)(F)C(F)(F)C(F)(F)C(F)(F)C(F)(F)F [PFHxS, Perfluorohexane sulfonic acid]
Liver Cyp7a1 gene expression (liver; 1.25% PFHxS, 28 days): Decreases | Liver Pparδ gene expression (liver; 1.25% and 2.5% PFHxS, 28 days): decrease | Liver Pparγ gene expression (liver; 1.25% and 5% PFHxS, 28 days): increase | Liver Pparα gene expression (liver; 1.25-5% PFHxS, 28 days): No change | Liver Apoa1 gene expression (liver; 2.5% PFHxS, 28 days): Decreases | Liver Serpine1 gene expression, fold increase (liver; 2.5% PFHxS, 28 days): 52 fold | Liver Acox1 gene expression, fold increase (liver; 5% PFHxS, 28 days): 6.7 fold | Liver Avpr1a gene expression (liver; 5% PFHxS, 28 days): Decreases | Liver Cd36 gene expression, fold increase (liver; 5% PFHxS, 28 days): 23 fold | Liver Cpt1b gene expression, fold increase (liver; 5% PFHxS, 28 days): 33 fold | Liver Cyp4a10 gene expression, fold increase (liver; 5% PFHxS, 28 days): 22 fold | Liver Ehhadh gene expression, fold increase (liver; 5% PFHxS, 28 days): 61 fold | Liver Lpl gene expression, fold increase (liver; 5% PFHxS, 28 days): 30 fold | Liver Pla2g12a gene expression, fold increase (liver; 5% PFHxS, 28 days): 16 fold | Liver Acox1 gene expression, fold increase (liver; [2]): ~ 6 fold | Liver Ehhadh gene expression, fold increase (liver; [2]): ~ 50 fold | Liver Cd36 gene expression, fold increase (liver; [3]): ~ 25 fold | Liver Lpl gene expression, fold increase (liver; [3]): ~ 25 fold | Serum concentration [1]: 180 µg/mL
